Experimental data from publication PMC7347020 (Science (New York, N.Y.), 2020).
Read-outs that look alike come from different tables or passages of the source.

Assays:
PARP-1 [1] = target: T1, PARP-1 (Homo sapiens, UniProt P09874); assay: Classification of PARPi by allosteric effects; conditions: based on HXMS and DNA binding studies
CATΔHD [2] = conditions: cited from earlier work
PARP-1 [3] = target: T1, PARP-1; assay: FP DNA binding affinity of PARP-1 for SSB-DNA
PARP-1 [4] = target: T1, PARP-1; assay: SPR dissociation kinetics of PARP-1 from SSB-DNA; format: binding
WT PARP-1 = WT PARP-1 (Homo sapiens, UniProt P09874); assay: FP DNA competition; format: binding; conditions: WT PARP-1, with or without inhibitor
PARP-1 W318R [5] = target: T2, PARP-1 W318R (Homo sapiens, UniProt P09874, W318R); assay: FP DNA competition, W318R mutant; format: binding
Summary of the method: (§1)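 Fluorescence polarization competition used FAM-labeled SSB-DNA bound by the PARP-1 variant, challenged with unlabeled SSB-DNA, with or without test compound.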

PARP-1 R591C [6] = target: T3, PARP-1 R591C (Homo sapiens, UniProt P09874, R591C); assay: FP DNA competition, R591C mutant; format: binding
Summary of the method: as §1

PARP-1 D766/770A [7] = target: T4, PARP-1 D766/770A (Homo sapiens, UniProt P09874, D766A/D770A); assay: FP DNA competition, D766/770A mutant; format: binding
Summary of the method: as §1

PARP-1 CAT = PARP-1 CAT (Homo sapiens, UniProt P09874); assay: DSF thermal stability, CAT domain; format: binding
Summary of the method: (§2)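 Protein melting temperature was measured by differential scanning fluorimetry with and without test compound. ΔTM was taken as TM with compound minus TM without compound.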

CATΔHD [8] = assay: DSF thermal stability, CATΔHD; format: binding
Summary of the method: as §2

PARP-1 [9] = target: T1, PARP-1; assay: HXMS of WT PARP-1/SSB-DNA complex; conditions: PARP-1/SSB-DNA complex with versus without inhibitor
PARP-1 W318R [10] = target: T2, PARP-1 W318R; assay: HXMS of PARP-1 W318R/SSB-DNA; conditions: W318R mutant
PARP-1 R591C [11] = target: T3, PARP-1 R591C; assay: HXMS of PARP-1 R591C/SSB-DNA; conditions: R591C mutant
PARP-1 D766/770A [12] = target: T4, PARP-1 D766/770A; assay: HXMS of PARP-1 D766/770A/SSB-DNA; conditions: D766/770A mutant
Summary of the method: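 PARP-1 (2.6 μM) was mixed with SSB-DNA (5 μM) and, where applicable, inhibitor (5.2 μM). Deuterium on-exchange ran at RT in 10 mM HEPES pD 7.0, 150 mM NaCl (final 75% D2O). Samples were quenched in ice-cold buffer, frozen in liquid nitrogen, pepsin-digested, separated on C18 and analysed by electrospray MS for per-peptide deuteration.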

PARP-1 [13] = target: T1, PARP-1; conditions: cited from earlier work
PARP-1 [14] = target: T1, PARP-1; assay: PARP-1 catalytic inhibition; format: biochemical; conditions: catalytic inhibitory potency; not shown
[15] = tested on: MMS-treated CAPAN-1 cells; assay: Chromatin fractionation assay; format: cell-based; conditions: 1, 10 and 25 μM, 0.01% MMS
Summary of the method: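 Chromatin fractionation measured chromatin-bound PARP-1 in cells exposed to 0.01% MMS, with or without test compound.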

[16] = tested on: ADP-ribosylation activity in cells; assay: Measurement of PAR in cells; format: cell-based; conditions: 0.01, 0.1, 1 and 10 μM, 0.01% MMS
Summary of the method: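 Cells were co-treated with test compound and 0.01% MMS. Cellular poly(ADP-ribose) was detected by western blot with an anti-pan-ADP-ribose binding reagent.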

[17] = tested on: CAL51 PARP-1−/− cells transfected with PARP-1-GFP; assay: Microirradiation assay, PARP-1-GFP residence at DNA damage sites; format: cell-based
CAPAN-1 cells = assay: Cell survival assay, CAPAN-1; format: cell-based; conditions: cell survival experiment
[18] = tested on: SUM149PT-BRCA1mut and SUM149PT-BRCA1rev cells; assay: Cell survival assay, SUM149PT-BRCA1mut versus SUM149PT-BRCA1rev; format: cell-based
[19] = tested on: parental or PARP-1−/− cells; assay: Survival assay, parental or PARP-1−/− cells; format: cell-based; conditions: low concentrations; parental versus PARP-1−/−
[20] = tested on: MMS-treated CAPAN-1 cells; conditions: cited from earlier work

Chain of WT PARP-1 (P09874 whole entry): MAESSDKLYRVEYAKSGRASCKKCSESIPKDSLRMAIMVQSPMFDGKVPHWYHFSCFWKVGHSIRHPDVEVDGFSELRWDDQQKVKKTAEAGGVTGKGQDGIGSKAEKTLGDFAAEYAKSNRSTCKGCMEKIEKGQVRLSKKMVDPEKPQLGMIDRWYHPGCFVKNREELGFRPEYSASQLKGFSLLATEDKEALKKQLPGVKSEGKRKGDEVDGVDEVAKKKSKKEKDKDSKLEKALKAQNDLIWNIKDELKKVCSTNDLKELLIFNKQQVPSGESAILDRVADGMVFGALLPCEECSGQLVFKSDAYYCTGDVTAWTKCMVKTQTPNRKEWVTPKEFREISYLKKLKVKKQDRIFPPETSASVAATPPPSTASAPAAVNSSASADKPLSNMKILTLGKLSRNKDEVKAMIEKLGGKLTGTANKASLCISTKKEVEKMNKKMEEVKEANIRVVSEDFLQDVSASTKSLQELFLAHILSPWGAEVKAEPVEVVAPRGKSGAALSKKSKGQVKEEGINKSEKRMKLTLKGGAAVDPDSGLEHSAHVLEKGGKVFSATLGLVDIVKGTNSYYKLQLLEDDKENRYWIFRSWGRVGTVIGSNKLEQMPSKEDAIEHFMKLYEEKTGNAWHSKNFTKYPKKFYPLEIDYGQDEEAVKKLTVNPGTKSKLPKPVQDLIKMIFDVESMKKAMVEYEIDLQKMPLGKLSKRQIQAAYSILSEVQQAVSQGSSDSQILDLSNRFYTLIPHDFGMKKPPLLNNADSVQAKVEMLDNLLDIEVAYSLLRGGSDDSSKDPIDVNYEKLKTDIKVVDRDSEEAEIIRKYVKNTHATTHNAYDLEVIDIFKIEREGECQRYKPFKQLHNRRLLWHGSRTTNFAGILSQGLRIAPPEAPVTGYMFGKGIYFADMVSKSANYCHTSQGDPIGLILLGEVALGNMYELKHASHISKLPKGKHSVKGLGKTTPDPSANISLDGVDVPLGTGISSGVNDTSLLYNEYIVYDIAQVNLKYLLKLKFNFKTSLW
T1 sequence (P09874 whole entry): as above
T4 sequence (P09874 whole entry D766A/D770A): as the sequence (P09874 whole entry) above, with D766A, D770A counted along it
T2 sequence (P09874 whole entry W318R): as the sequence (P09874 whole entry) above, with W318R counted along it
T3 sequence (P09874 whole entry R591C): as the sequence (P09874 whole entry) above, with R591C counted along it
Chain of PARP-1 CAT (P09874 661-1014 limits assumed): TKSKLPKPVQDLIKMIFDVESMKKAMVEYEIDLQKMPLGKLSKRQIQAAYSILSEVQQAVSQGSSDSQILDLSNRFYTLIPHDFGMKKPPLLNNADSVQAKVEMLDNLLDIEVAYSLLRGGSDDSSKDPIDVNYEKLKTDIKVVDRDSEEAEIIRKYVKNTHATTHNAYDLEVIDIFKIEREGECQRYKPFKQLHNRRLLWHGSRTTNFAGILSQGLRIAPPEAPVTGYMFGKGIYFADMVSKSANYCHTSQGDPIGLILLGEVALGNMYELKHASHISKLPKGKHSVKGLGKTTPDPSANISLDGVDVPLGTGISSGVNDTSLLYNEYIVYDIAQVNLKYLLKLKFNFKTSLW

SMILES: NC(=O)c1cccc([C@@H]2O[C@H](COP(=O)(O)OP(=O)(O)OC[C@H]3O[C@@H](n4cnc5c(N)ncnc54)[C@H](O)[C@@H]3O)[C@@H](O)[C@H]2O)c1 [BAD, benzamide adenine dinucleotide]
- PARPi type by allosteric effect (PARP-1 [1]): Type I
- binding to CAT versus CATΔHD (CATΔHD [2]): only bind to CATΔHD

SMILES: Nc1ncnc2c1ncn2[C@@H]1O[C@H](C(=O)N2CCN(CC(=O)Nc3cccc4c3CNC4=O)CC2)[C@@H](O)[C@H]1O [EB-47]
- influence on PARP-1 SSB DNA binding affinity (in words) (PARP-1 [3]): large increase in SSB DNA binding affinity
- influence on dissociation (kd) of PARP-1 from a DNA break (in words) (PARP-1 [4]): markedly slowed release from DNA
- PARP-1 retention on SSB-DNA (WT PARP-1): increased the retention of WT PARP-1 on DNA
- PARP-1 retention on SSB-DNA (PARP-1 W318R [5]): unaffected
- PARP-1 retention on SSB-DNA (PARP-1 R591C [6]): unaffected
- PARP-1 release from / retention on a DNA break (PARP-1 D766/770A [7]): insensitive
- binding to PARP-1 CAT (PARP-1 CAT): bound
- binding to CATΔHD (CATΔHD [8]): bound
- allosteric effect on PARP-1 (HX changes) (PARP-1 [9]): highly localized destabilization of the helical domain (HD)
- allosteric effect on PARP-1 (HX changes) (PARP-1 W318R [10]): destabilization of the αB and αF helices of the HD
- allosteric effect on PARP-1 (HX changes) (PARP-1 R591C [11]): destabilization of the αB and αF helices of the HD
- allosteric effect on PARP-1 (HX changes) (PARP-1 D766/770A [12]): no longer influenced PARP-1 allostery
- PARPi type by allosteric effect (PARP-1 [1]): Type I
- affinity for PARP-1 (PARP-1 [13]): nM range

SMILES: NC(=O)c1ccc[n+]([C@@H]2O[C@H](COP(=O)([O-])OP(=O)(O)OC[C@H]3O[C@@H](n4cnc5c(N)ncnc54)[C@H](O)[C@@H]3O)[C@@H](O)[C@H]2O)c1 [NAD^+]
- binding to CAT versus CATΔHD (CATΔHD [2]): only bind to CATΔHD

SMILES: COC(=O)c1cnc(N2CCN(C(=O)c3ccc(-c4nc5c(C(N)=O)cccc5[nH]4)cc3)CC2)nc1 [UKTT15]
- IC50 (PARP-1 [14]): 2.6 nM
- increase in PARP-1 affinity for DNA relative to no inhibitor (PARP-1 [3]; WT PARP-1): 3.5 fold
- PARP-1 retention on SSB-DNA (WT PARP-1): strong PARP-1 retention on a DNA break
- PARP-1 release from / retention on a DNA break (PARP-1 D766/770A [7]): still retained on DNA
- allosteric effect on PARP-1 (HX changes) (PARP-1 [9]): profound changes to the HX behavior of PARP-1
- PARPi type by allosteric effect (PARP-1 [1]): Type I
- PARP-1 trapping on DNA in cells [15]: increased ability to trap PARP-1 on DNA
- inhibition of ADP-ribosylation activity in cells (PAR levels) [16]: not better than veliparib
- PARP-1-GFP residence time at sites of UV laser-induced damage [17]: increase in the PARP-1-GFP residence time
- killing of CAPAN-1 cells (CAPAN-1 cells): more efficient than veliparib
- BRCA selectivity of cell killing [18]: killing of the SUM149-BRCA1mut cells at a lower concentration compared to the SUM149PT-BRCA1rev cells
- PARP-1 dependence of cell killing [19]: required PARP-1 expression

SMILES: NC(=O)c1cccc2cn(-c3ccc([C@@H]4CCCNC4)cc3)nc12 [niraparib]
- decrease in PARP-1 SSB DNA binding affinity (PARP-1 [3]): 3–5 fold
- influence on dissociation (kd) of PARP-1 from a DNA break (in words) (PARP-1 [4]): slightly accelerated release
- allosteric effect on PARP-1 (HX changes) (PARP-1 [9]): stronger allosteric effects to the HD
- PARPi type by allosteric effect (PARP-1 [1]): Type III

SMILES: CNCc1ccc(-c2[nH]c3cc(F)cc4c3c2CCNC4=O)cc1 [rucaparib]
- decrease in PARP-1 SSB DNA binding affinity (PARP-1 [3]): 3–5 fold
- influence on dissociation (kd) of PARP-1 from a DNA break (in words) (PARP-1 [4]): slightly accelerated release
- allosteric effect on PARP-1 (HX changes) (PARP-1 [9]): stronger allosteric effects to the HD
- PARPi type by allosteric effect (PARP-1 [1]): Type III

SMILES: Cn1ncnc1[C@H]1c2n[nH]c(=O)c3cc(F)cc(c23)N[C@@H]1c1ccc(F)cc1 [talazoparib]
- PARP-1 trapping in cells [20]: most efficient trapper of the clinical inhibitors

SMILES: C[C@]1(c2nc3c(C(N)=O)cccc3[nH]2)CCCN1 [veliparib]
- decrease in PARP-1 SSB DNA binding affinity (PARP-1 [3]): 3–5 fold
- influence on dissociation (kd) of PARP-1 from a DNA break (in words) (PARP-1 [4]): slightly accelerated release
- PARP-1 retention on SSB-DNA (WT PARP-1): not significant
- allosteric effect on PARP-1 (HX changes) (PARP-1 [9]): stronger allosteric effects to the HD
- PARPi type by allosteric effect (PARP-1 [1]): Type III
- PARP-1 trapping in cells ([20]; chromatin fractionation): poor PARP-1 trapper
